Results collected from several papers.
CNR2: Cannabinoid receptor 2 (CNR2, Homo sapiens, UniProt P34972)
F10: Coagulation factor X (F10, Homo sapiens, UniProt P00742)
CASR: Extracellular calcium-sensing receptor (CASR, Homo sapiens, UniProt P41180)

C=C1CC/C=C(\C)CC[C@@H]2[C@@H]1CC2(C)C — Ki (CNR2; ligand displacement; radioligand; cell membranes): > 10 µM
CC(=O)N[C@H]1Cc2ccc(cc2)OCCCC[C@@H](C(=O)N[C@@H](CCCNC(=N)N)C(=O)c2nc3ccccc3s2)NC(=O)[C@H](CC(C)C)NC1=O — IC50 (F10; enzyme activity; inhibitor; absorbance; with preincubation): 2.65 µM
CCC(CC)(NC(=O)c1ccc(C2CC2)c(Cc2ccc(F)cc2)n1)C(=O)NCCOCCOCCNC(=O)c1ccc2c(c1)C1(OC2=O)c2ccc(N(C)C)cc2[Si](C)(C)c2cc(N(C)C)ccc21 — Ki (CNR2; ligand displacement; radioligand; cell membranes): 0.676 µM
CNC(=O)c1ccc(-c2cnn3ccc(C(=O)N(C)c4ccc(Cl)c(C(=O)O)c4)cc23)cc1 — IC50 (Histamine H3 receptor (HRH3, Homo sapiens, UniProt Q9Y5N1); cell-free assay): > 30 µM
CCCCCc1cc(O)c2c(c1)OC(C)(C)[C@@H]1CC[C@@H](C)C=C21 — Ki (CNR2; ligand displacement; radioligand; cell membranes): 0.028 µM
CNC(C)Cc1ccc2c(c1)OCO2 (stereo not shown) — Ki (Solute carrier family 22 member 2 (SLC22A2, Homo sapiens, UniProt O15244); transporter uptake; inhibitor): 1.9 µM
C[C@@H](NCCCc1cccc(C(F)(F)F)c1)c1cccc2ccccc12 — EC50 (CASR; G protein activation; agonist; BRET): 0.071 µM
CC(=O)N[C@H]1C/C=C/COc2ccc(cc2)C[C@@H](C(=O)N[C@@H](CCCNC(=N)N)C(=O)c2nc3ccccc3s2)NC(=O)[C@H](CC(C)C)NC1=O — IC50 (F10; enzyme activity; inhibitor; absorbance; with preincubation): 8.81 µM
CC(NCc1cccc(-n2cccn2)c1)c1csc2ccccc12 (stereo not shown) — EC50 (CASR; G protein activation; agonist; BRET): 0.444 µM
CC(C)C[C@@H]1NC(=O)[C@H](C(C)(C)C)NC(=O)[C@H](Cc2ccc(O)cc2)NC(=O)[C@@H]2CCCN2C(=O)[C@H](CCCCN)NC(=O)[C@H](CCCNC(=N)N)NC1=O — Ki (Neurotensin receptor type 1 (Ntsr1, Rattus norvegicus, UniProt P20789); ligand displacement; flow cytometry): > 100 µM
